ChEMBL document CHEMBL4219235, “Novel fatty acid chain modified GLP-1 derivatives with prolonged in vivo glucose-lowering ability and balanced glucoregulatory activity” (Bioorg Med Chem, 2018)
Calls of active or inactive are those of the source.

Key:
Albumin = Albumin (Homo sapiens, UniProt P02768); experiment: Binding affinity to human serum albumin after 3 hrs by LC-MS/MS analysis; set-up: concentration or dose not given beside the values
Summary of the method: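 HSA was coupled to NHS-activated Sepharose (6–7 mg HSA/mL wet resin); an inactivated albumin-free resin served as control. Peptide (100 µg/mL in PBS) was incubated with each resin for 3 h at 25 °C. After centrifugation, unbound peptide in the supernatant was quantified by LC-MS/MS.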

[1] = Stability of the compound in Sprague-Dawley rat plasma by LC-MS/MS analysis; type: ADME, cell-free
Summary of the method: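 Compounds were incubated in plasma from adult male SD rats at 37 °C for up to 72 h. Samples at each time point underwent solid-phase extraction and LC-MS/MS analysis to follow degradation and derive half-life.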

[2] = biological target: Glucagon-like peptide 1 receptor (Homo sapiens, UniProt P43220); experiment: Agonist activity at recombinant human GLP1 receptor expressed in HEK293 cells assessed as cAMP accumulation by TR-FRET assay; type: functional, cell-based
Sequence of Glucagon-like peptide 1 receptor (P43220 whole entry): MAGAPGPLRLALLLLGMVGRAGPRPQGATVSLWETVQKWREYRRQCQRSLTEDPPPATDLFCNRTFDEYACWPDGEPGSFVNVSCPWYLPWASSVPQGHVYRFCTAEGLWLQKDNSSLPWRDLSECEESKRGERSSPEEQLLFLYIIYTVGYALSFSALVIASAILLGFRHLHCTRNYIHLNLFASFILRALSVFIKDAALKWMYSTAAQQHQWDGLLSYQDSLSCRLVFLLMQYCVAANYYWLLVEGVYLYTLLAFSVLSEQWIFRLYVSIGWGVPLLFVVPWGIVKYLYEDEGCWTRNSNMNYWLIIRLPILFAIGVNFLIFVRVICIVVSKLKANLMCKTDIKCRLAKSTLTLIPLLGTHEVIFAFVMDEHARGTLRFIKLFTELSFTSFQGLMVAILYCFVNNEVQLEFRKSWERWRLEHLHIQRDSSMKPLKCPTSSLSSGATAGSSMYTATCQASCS

Rattus norvegicus [3] = experiment: Antidiabetic activity in Sprague-Dawley rat assessed as blood glucose level at 25 nmol/kg, ip treated 30 mins prior to glucose challenge measured at 15 mins interval for 180 mins by OGTT (reference value: 13.8 +/- 1.31 nmol/L); type: functional
Rattus norvegicus [4] = experiment: Antidiabetic activity in Sprague-Dawley rat assessed as time required to increase in plasma insulin level at 25 nmol/kg, ip treated 30 mins prior to glucose challenge by ELISA; type: functional
Summary of the method: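 Male SD rats (200–250 g), fasted 12 h, n = 6/group, received 25 nmol/kg i.p. or saline 30 min before an oral glucose load (10 g/kg, set as 0 min). EDTA plasma insulin was measured by rat insulin ELISA.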

Mus musculus [5] = experiment: Hypoglycemic activity in STZ-induced diabetic Kunming mouse model assessed as reduction in glucose AUC (0 to 36 hrs) at 150 nmol/kg, ip administered as single dose; type: functional, organism-based
Summary of the method: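 Non-fasted STZ-diabetic Kunming mice with free access to food and water received a single i.p. injection (25 or 150 nmol/kg) or saline; n = 6/group. Blood glucose was followed over time. Euglycemic duration was defined as time below 8.35 mmol/L, and glucose AUC0–36h was calculated.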

INS1 [6] = experiment: Cytoprotective activity against STZ-induced oxidative stress in rat INS-1 cells assessed as cell death at 1 nM after 24 hrs by MTT assay (reference value: 45%); type: functional
INS1 [7] = experiment: Cytoprotective activity against STZ-induced oxidative stress in rat INS-1 cells assessed as cell death at 10 to 100 nM after 24 hrs by MTT assay (reference value: 45%); type: functional
INS1 [8] = experiment: Cytoprotective activity against H2O2-induced glucolipotoxicity in rat INS-1 cells assessed as increase in cell viability at 1 to 100 nM after 24 hrs by MTT assay; type: functional, cell-based
Summary of the method: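 INS-1 cells, about 5000/well, were seeded for 4 h, then stressed with one of: glucolipotoxic medium (25 mM glucose + 0.4 mM oleate-BSA), 50 µM H2O2 or 1 µM STZ. Peptide (1, 10 or 100 nM) was added and cells were incubated 24 h. Viability was read by MTT (200 µg/mL, 3 h, 37 °C), formazan dissolved in DMSO, A570. Triplicate, repeated three times.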

INS1 [9] = experiment: Cytoprotective activity against STZ-induced oxidative stress in rat INS-1 cells assessed as reduction in apoptosis at 10 nM after 24 hrs by Annexin-V-FITC/propidium iodide staining based flow cytometric analysis; type: functional, cell-based
Summary of the method: (§1)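 INS-1 cells, about 5000/well, were seeded for 24 h, then exposed to glucolipotoxic medium, 50 µM H2O2 or 1 µM STZ, plus peptide at 10 nM, for 24 h. Apoptosis was analyzed by flow cytometry; triplicate, repeated three times.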

INS1 [10] = experiment: Cytoprotective activity against H2O2-induced glucolipotoxicity in rat INS-1 cells assessed as reduction in apoptosis at 10 nM after 24 hrs by Annexin-V-FITC/propidium iodide staining based flow cytometric analysis; type: functional, cell-based; summary of the method: as §1
Mus musculus [11] = experiment: Antidiabetic activity in STZ-induced diabetic Kunming mouse model assessed as fasting blood glucose level at 25 nmol/kg, ip administered once daily for 3 weeks measured at 5 days interval for 21 days during compound dosing (reference value: […]); type: functional
Summary of the method: (§2)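 STZ diabetes induced with 40 mg/kg/day i.p. for 5 consecutive days after overnight fasting. Mice with fasting glucose ≥11.1 mM were grouped by matched body weight and dosed 25 nmol/kg i.p. once daily for 3 weeks; saline served as control. Fasting plasma glucose was measured every five days, and HbA1c at day 24; n = 6/group.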

Mus musculus [12] = experiment: Antidiabetic activity in STZ-induced diabetic Kunming mouse model assessed as reduction in HbA1c level at 25 nmol/kg, ip administered once daily for 3 weeks measured at post last dose by Beckman coulter based method; type: functional, organism-based; summary of the method: as §2
Mus musculus [13] = experiment: Antidiabetic activity in C57BL/6 mouse assessed as reduction in blood glucose level at 25 nmol/kg, ip treated 30 mins prior to glucose challenge measured up to 90 mins by IPGTT; type: functional, organism-based
Summary of the method: (§3)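 Male C57BL/6 mice, 6 weeks old, fasted overnight (12 h), n = 6/group; given 25 nmol/kg or saline i.p., then i.p. glucose challenge (2.0 g/kg) 30 min later, set as 0 h. Glucose challenges were repeated at 6 h intervals to mimic three meals a day. Blood glucose was followed and AUC calculated.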

Mus musculus [14] = experiment: Antidiabetic activity in C57BL/6 mouse assessed as reduction in blood glucose level at 25 nmol/kg, ip treated 30 mins prior to glucose challenge measured after 120 mins by IPGTT; type: functional, organism-based; summary of the method: as §3
Mus musculus [15] = experiment: Antidiabetic activity in STZ/diet-induced obese C57BL/6 mouse assessed as reduction in cumulative food intake at 25 nmol/kg, ip administered daily for 4 weeks measured daily during compound dosing relative to control; type: functional; set-up: scale not given: the % may be the effect or the level left
Summary of the method: (§4)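 Male C57BL/6J DIO mice on high-fat diet were treated for 4 weeks with saline as control; LFD-fed mice (n = 6/group) were used as normal reference. Water intake, food intake and body weight were recorded daily. Terminal serum leptin and adiponectin were measured by ELISA. TC, TG, HDL, LDL, ALT and AST were measured on a clinical chemistry analyzer.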

Mus musculus [16] = experiment: Antidiabetic activity in STZ/diet-induced obese C57BL/6 mouse assessed as reduction in food intake at 25 nmol/kg, ip measured after 6 hrs relative to control; type: functional; set-up: scale not given: the % may be the effect or the level left
Summary of the method: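 Acute study in fasted mice given an i.p. dose; food intake was measured at 6 h after administration.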

Mus musculus [17] = experiment: Antidiabetic activity in STZ/diet-induced obese C57BL/6 mouse assessed as reduction in body weight gain at 25 nmol/kg, ip administered daily for 4 weeks measured daily during compound dosing; type: functional, organism-based; summary of the method: as §4
Mus musculus [18] = experiment: Antidiabetic activity in STZ/diet-induced obese C57BL/6 mouse assessed as reduction in serum AST level at 25 nmol/kg, ip administered daily for 4 weeks measured post last dose; type: functional, organism-based; summary of the method: as §4
Mus musculus [19] = experiment: Antidiabetic activity in STZ/diet-induced obese C57BL/6 mouse assessed as reduction in serum total triglyceride level at 25 nmol/kg, ip administered daily for 4 weeks measured post last dose; type: functional, organism-based; summary of the method: as §4
Mus musculus [20] = experiment: Antidiabetic activity in STZ/diet-induced obese C57BL/6 mouse assessed as reduction in ratio of LDL to HDL level at 25 nmol/kg, ip administered daily for 4 weeks measured post last dose; type: functional, organism-based; summary of the method: as §4
Mus musculus [21] = experiment: Antidiabetic activity in STZ/diet-induced obese C57BL/6 mouse assessed as reduction in size of brown adipocytes at 25 nmol/kg, ip administered daily for 4 weeks measured post last dose; type: functional, organism-based

Sequence of Albumin (P02768 whole entry): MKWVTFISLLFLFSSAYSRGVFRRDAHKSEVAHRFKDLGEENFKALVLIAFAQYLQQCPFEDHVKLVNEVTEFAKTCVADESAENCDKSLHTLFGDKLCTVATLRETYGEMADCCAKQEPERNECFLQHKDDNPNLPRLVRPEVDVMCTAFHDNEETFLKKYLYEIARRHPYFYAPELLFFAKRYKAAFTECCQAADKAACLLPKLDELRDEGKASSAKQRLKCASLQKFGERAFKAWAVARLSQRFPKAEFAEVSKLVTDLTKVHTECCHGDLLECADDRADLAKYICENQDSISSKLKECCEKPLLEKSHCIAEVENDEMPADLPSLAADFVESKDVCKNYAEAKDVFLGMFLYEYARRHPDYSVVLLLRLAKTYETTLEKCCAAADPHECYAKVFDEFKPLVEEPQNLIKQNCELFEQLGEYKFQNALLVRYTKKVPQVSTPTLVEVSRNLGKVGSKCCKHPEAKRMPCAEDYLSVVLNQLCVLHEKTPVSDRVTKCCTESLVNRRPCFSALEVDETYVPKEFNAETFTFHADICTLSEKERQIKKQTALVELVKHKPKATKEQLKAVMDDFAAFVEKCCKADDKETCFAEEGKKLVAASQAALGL

With `CC[C@H](C)[C@H](NC(=O)[C@H](Cc1ccccc1)NC(=O)[C@H](CCC(=O)O)NC(=O)[C@H](CCCCN)NC(=O)[C@H](C)NC(=O)[C@H](C)NC(=O)[C@H](CCC(N)=O)NC(=O)CNC(=O)[C@H](CCC(=O)O)NC(=O)[C@H](CC(C)C)NC(=O)[C@H](Cc1ccc(O)cc1)NC(=O)[C@H](CO)NC(=O)[C@H](CO)NC(=O)[C@@H](NC(=O)[C@H](CC(=O)O)NC(=O)[C@H](CO)NC(=O)[C@@H](NC(=O)[C@H](Cc1ccccc1)NC(=O)[C@@H](NC(=O)CNC(=O)[C@H](CCC(=O)O)NC(=O)CNC(=O)[C@@H](N)Cc1cnc[nH]1)[C@@H](C)O)[C@@H](C)O)C(C)C)C(=O)N[C@@H](C)C(=O)N[C@@H](Cc1c[nH]c2ccccc12)C(=O)N[C@@H](CC(C)C)C(=O)N[C@H](C(=O)N[C@@H](CCCCN)C(=O)NCC(=O)N[C@@H](CCCNC(=N)N)C(=O)N[C@@H](CSC1CC(=O)N(CCCCCCCCCCCC(=O)O)C1=O)C(N)=O)C(C)C` (some centres not stated) the Activity (Albumin) was 62.4%, the Stability [1] was “Stable” and the EC50 [2] was 0.0198 nM. The Activity (Rattus norvegicus [3]) was 6.7e+06 nmol/L, the Time (Rattus norvegicus [4]) was 15 to 60 min and the Activity (Mus musculus [5]) was “Active”. For the same compound, the Activity (INS1 [6]) was 28.8%, the Activity (INS1 [7]) was 21.9% and the Activity (INS1 [8]) was “Active”. The Activity (INS1 [9]) was “Active”, the Activity (INS1 [10]) was “Active” and the Activity (Mus musculus [11]) was 1.07e+07 nmol/L. The Activity (Mus musculus [12]) was “Active”, the Activity (Mus musculus [13]) was “inactive” and the Activity (Mus musculus [14]) was “Active”. For the same compound, the Activity (Mus musculus [15]) was 24.9%, the Activity (Mus musculus [16]) was “<=34.5%” and the Activity (Mus musculus [17]) was “Active”. The Activity (Mus musculus [18]) was “Active”, the Activity (Mus musculus [19]) was “Active” and the Activity (Mus musculus [20]) was “inactive”. For the same compound, the Activity (Mus musculus [21]) was “Active”.
